For one data set, the system named is GCPII. The following applies: read-out: IC50 (GCPII); cited from earlier work.
Data set [1] deals with rat chronic constriction injury model of neuropathic pain. The following applies: cited from earlier work.
The nature of data set [2]: Chemical stability in simulated gastric fluid. Conditions: simulated gastric fluid pH 1.2, 37 °C, up to 48 h. The format is physicochemical. The method, boiled down:
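Test compound added to simulated gastric fluid (pH 1.2) and incubated at 37 °C. Samples taken at 30 min, 1, 4 and 48 h. Remaining thiolactone and hydrolysed parent quantified by HPLC: C18 column, water/acetonitrile gradient with 0.1% formic acid, UV detection at 220 nm.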

Data set [3] in a line: Preliminary in vivo pharmacokinetics in rats. Conditions: rat, oral 10 mg/kg, time points 0.25, 0.5, 1, 3 h.
A short description of data set [4]: Metabolic stability in rat liver microsomes. The format is in vitro ADME. The following applies: over 1.5 h (data not shown). Summed up: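 Test compound at 10 μM incubated with rat liver microsomes (0.5 mg/mL) in 100 mM potassium phosphate, pH 7.4, in triplicate. Aliquots at 0, 30, 60 and 90 min were quenched with 2 volumes of ice-cold acetonitrile containing losartan as internal standard. Appearance of the parent thiol and loss of compound were followed by LC/MS/MS (C18, negative-ion ESI, MRM of [M − H]−).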

For data set [5] the following is noted: healthy subjects; cited from earlier work.

The source of these data is PMC3932958 (Journal of medicinal chemistry, 2013).

Broadly, the IC50 is the concentration that gives 50% inhibition. For the molecule `O=C(O)c1cccc(-c2cccc(CCS)c2C(=O)O)c1` [Compound 2, 3-(2-mercaptoethyl)-biphenyl-2,3’-dicarboxylic acid], the half-inhibitory concentration (IC50) with GCPII is 2 nM. Also, the “Potency in a preclinical model of neuropathic pain following oral administration” value in data set [1] (oral administration) is reported as “significantly improved potency over 1”.

For `O=C(O)CCC(CCCS)C(=O)O` (stereo not drawn) [Compound 1, 2-(3-mercaptopropyl)pentanedioic acid], in the data set on GCPII, the IC50 was 90 nM. In addition, the “Efficacy in preclinical animal models by oral administration” value in data set [1] (variety of preclinical animal models, oral) was “showed efficacy”.

In the case of `O=C(O)CCC1CCCSC1=O` (stereo not drawn) [Compound 5, 3-(2-Oxotetrahydro-2H-thiopyran-3-yl)propanoic acid], the “Release of parent compound / stability in simulated gastric fluid” value in data set [2] is listed as “completely stable”. Besides, the “Time of highest plasma level of compound 1” value in data set [3] is “highest at the earliest time point”.

Consider `O=C(O)c1cccc(-c2cccc3c2C(=O)SCC3)c1` [Compound 6, 3-(1-Oxoisothiochroman-8-yl)benzoic acid], for which the “Stability in rat liver microsomes” value in data set [4] is “completely stable”. In addition, the “Release of parent compound / stability in simulated gastric fluid” value in data set [2] is given as “completely stable”.

In the case of `CC(=O)S[C@@H](Cc1ccccc1)C(=O)N[C@H]1Cc2ccccc2[C@H]2CCC[C@@H](C(=O)O)N2C1=O` [Compound 3], in data set [5], the “Plasma exposure to parent 4 after oral administration of prodrug” value is “substantial plasma exposure to 4”.
